Source: ChEMBL document CHEMBL1154310, “Stereoselective synthesis and antimicrobial activity of benzofuran-based (1E)-1-(piperidin-1-yl)-N2-arylamidrazones” (2009)
≈ marks a conversion by molar mass, not a printed value. Calls of active or inactive are those of the source. The calls are words filed in the database; no cut-off is given here.

System: Pseudomonas aeruginosa
Test: Ratio of compound to amoxicilline activity against Pseudomonas aeruginosa at 5 mg/ml after 24 to 48 hrs by agar diffusion technique
Type: functional
Conditions: not given

Structure (SMILES) | Ratio
CC(=N\NC(=O)c1oc2ccccc2c1C)/C(=N/Nc1ccc([N+](=O)[O-])cc1)N1CCCCC1 | 0.35
Cc1c(C(=O)N/N=C(/C=C/c2ccc(Cl)cc2)C(=N/Nc2ccc(Br)cc2)\N2CCCCC2)oc2ccccc12 | 0

System: Pseudomonas aeruginosa
Test: Antibacterial activity against Pseudomonas aeruginosa at 5 mg/ml after 24 to 48 hrs by agar diffusion technique
Type: functional
Conditions: read-out: IZ
Method in brief: (§1)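 Hole-plate diffusion on nutrient agar (pH 6.2) seeded with clinical bacterial isolates. 1 cm wells were filled with 100 of a 5 mg/ml DMSO solution, with DMSO-only control wells and amoxicilline as the reference. Plates were held at 4 °C for 1 h, then incubated at 37 °C. Inhibition zone diameter was read after 24–48 h.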

Structure (SMILES) | zone of inhibition at 5000 µg/mL
CC(=N\NC(=O)c1oc2ccccc2c1C)/C(=N/Nc1ccc([N+](=O)[O-])cc1)N1CCCCC1 | 7 mm

System: Aspergillus fumigatus
Test: Antifungal activity against Aspergillus fumigatus assessed as reduction in size of all morphological features by microscopy
Type: functional, organism-based
Conditions: not given
Method in brief: (§2)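 Agar cultures exposed to 100 of compound were examined directly by phase-contrast or bright-field microscopy with video-camera image analysis, at ×400 for multicellular and ×1000 for unicellular fungi.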

Structure (SMILES) | Activity
CC(=N\NC(=O)c1oc2ccccc2c1C)/C(=N/Nc1ccc([N+](=O)[O-])cc1)N1CCCCC1 | Active

System: Syncephalastrum racemosum
Test: Ratio of compound to grisofulvin activity against Syncephalastrum racemosum at 5 mg/ml after 24 to 48 hrs by agar diffusion technique
Type: functional
Conditions: not given

Structure (SMILES) | Ratio
CC(=N\NC(=O)c1oc2ccccc2c1C)/C(=N/Nc1ccc([N+](=O)[O-])cc1)N1CCCCC1 | 1.16
Cc1c(C(=O)N/N=C(/C=C/c2ccc(Cl)cc2)C(=N/Nc2ccc(Br)cc2)\N2CCCCC2)oc2ccccc12 | 1.05

System: Candida albicans
Test: Antifungal activity against Candida albicans at 5 mg/ml after 24 to 48 hrs by agar diffusion technique
Type: functional
Conditions: read-out: IZ
Method in brief: (§3)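 Clinical fungal or yeast isolates were seeded on malt extract agar (pH 5.4). 1 cm holes received 100 of test solution at 5 mg/ml in DMSO, with DMSO control holes and griseofulvin as the standard. Plates sat 1 h at 4 °C, then were incubated at 28 °C. Zone diameters were measured at 24–48 h.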

Structure (SMILES) | zone of inhibition at 5000 µg/mL
CC(=N\NC(=O)c1oc2ccccc2c1C)/C(=N/Nc1ccc([N+](=O)[O-])cc1)N1CCCCC1 | 18 mm
Cc1c(C(=O)N/N=C(/C=C/c2ccc(Cl)cc2)C(=N/Nc2ccc(Br)cc2)\N2CCCCC2)oc2ccccc12 | 14 mm

System: Escherichia coli
Test: Antibacterial activity against Escherichia coli at 5 mg/ml after 24 to 48 hrs by agar diffusion technique
Type: functional
Conditions: read-out: IZ
Method in brief: as §1

Structure (SMILES) | zone of inhibition at 5000 µg/mL
CC(=N\NC(=O)c1oc2ccccc2c1C)/C(=N/Nc1ccc([N+](=O)[O-])cc1)N1CCCCC1 | 20 mm
Cc1c(C(=O)N/N=C(/C=C/c2ccc(Cl)cc2)C(=N/Nc2ccc(Br)cc2)\N2CCCCC2)oc2ccccc12 | 10 mm

System: Syncephalastrum racemosum
Test: Antifungal activity against Syncephalastrum racemosum at 5 mg/ml after 24 to 48 hrs by agar diffusion technique
Type: functional
Conditions: read-out: IZ
Method in brief: as §3

Structure (SMILES) | zone of inhibition at 5000 µg/mL
CC(=N\NC(=O)c1oc2ccccc2c1C)/C(=N/Nc1ccc([N+](=O)[O-])cc1)N1CCCCC1 | 22 mm
Cc1c(C(=O)N/N=C(/C=C/c2ccc(Cl)cc2)C(=N/Nc2ccc(Br)cc2)\N2CCCCC2)oc2ccccc12 | 20 mm

System: Candida albicans
Test: Ratio of compound to grisofulvin activity against Candida albicans at 5 mg/ml after 24 to 48 hrs by agar diffusion technique
Type: functional
Conditions: not given

Structure (SMILES) | Ratio
CC(=N\NC(=O)c1oc2ccccc2c1C)/C(=N/Nc1ccc([N+](=O)[O-])cc1)N1CCCCC1 | 1.8
Cc1c(C(=O)N/N=C(/C=C/c2ccc(Cl)cc2)C(=N/Nc2ccc(Br)cc2)\N2CCCCC2)oc2ccccc12 | 1.4

System: Candida albicans
Test: Antifungal activity against Candida albicans assessed as shrinking of cell membrane by transmission electron microscopy
Type: functional, organism-based
Conditions: not given
Method in brief: (§4)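 Treated A. fumigatus and C. albicans were fixed, dehydrated and stained. Ultrastructure was then examined by transmission electron microscopy at 80 kV and 25,000 magnification.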

Structure (SMILES) | Activity
CC(=N\NC(=O)c1oc2ccccc2c1C)/C(=N/Nc1ccc([N+](=O)[O-])cc1)N1CCCCC1 | Active

System: Bacillus subtilis
Test: Ratio of compound to amoxicilline activity against Bacillus subtilis at 5 mg/ml after 24 to 48 hrs by agar diffusion technique
Type: functional
Conditions: not given

Structure (SMILES) | Ratio
CC(=N\NC(=O)c1oc2ccccc2c1C)/C(=N/Nc1ccc([N+](=O)[O-])cc1)N1CCCCC1 | 0.83
Cc1c(C(=O)N/N=C(/C=C/c2ccc(Cl)cc2)C(=N/Nc2ccc(Br)cc2)\N2CCCCC2)oc2ccccc12 | 0.67

System: Aspergillus fumigatus
Test: Ratio of compound to grisofulvin activity against Aspergillus fumigatus at 5 mg/ml after 24 to 48 hrs by agar diffusion technique
Type: functional
Conditions: not given

Structure (SMILES) | Ratio
CC(=N\NC(=O)c1oc2ccccc2c1C)/C(=N/Nc1ccc([N+](=O)[O-])cc1)N1CCCCC1 | 1.28
Cc1c(C(=O)N/N=C(/C=C/c2ccc(Cl)cc2)C(=N/Nc2ccc(Br)cc2)\N2CCCCC2)oc2ccccc12 | 0

System: Candida albicans
Test: Antifungal activity against Candida albicans after 24 to 48 hrs by serial dilution technique
Type: functional
Conditions: not given
Method in brief: (§5)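 MIC by serial dilution: DMSO solutions started at a maximum of 500 and were diluted twofold in succession. Each dilution was inoculated with the test organism, and inhibition zones were measured by agar diffusion.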

Structure (SMILES) | MIC
CC(=N\NC(=O)c1oc2ccccc2c1C)/C(=N/Nc1ccc([N+](=O)[O-])cc1)N1CCCCC1 | 75 µg/mL (≈ 162 µM)

System: Aspergillus fumigatus
Test: Antifungal activity against Aspergillus fumigatus assessed as appearance of chlamydospore at 100 uL by microscopy
Type: functional, organism-based
Conditions: not given
Method in brief: as §2

Structure (SMILES) | Activity
CC(=N\NC(=O)c1oc2ccccc2c1C)/C(=N/Nc1ccc([N+](=O)[O-])cc1)N1CCCCC1 | Active

System: Staphylococcus aureus
Test: Antibacterial activity against Staphylococcus aureus at 5 mg/ml after 24 to 48 hrs by agar diffusion technique
Type: functional
Conditions: read-out: IZ
Method in brief: as §1

Structure (SMILES) | zone of inhibition at 5000 µg/mL
CC(=N\NC(=O)c1oc2ccccc2c1C)/C(=N/Nc1ccc([N+](=O)[O-])cc1)N1CCCCC1 | 26 mm
Cc1c(C(=O)N/N=C(/C=C/c2ccc(Cl)cc2)C(=N/Nc2ccc(Br)cc2)\N2CCCCC2)oc2ccccc12 | 10 mm

System: Aspergillus fumigatus
Test: Antifungal activity against Aspergillus fumigatus assessed as aggregation of lysed mitochondria by transmission electron microscopy
Type: functional, organism-based
Conditions: not given
Method in brief: as §4

Structure (SMILES) | Activity
CC(=N\NC(=O)c1oc2ccccc2c1C)/C(=N/Nc1ccc([N+](=O)[O-])cc1)N1CCCCC1 | Active

System: Aspergillus fumigatus
Test: Antifungal activity against Aspergillus fumigatus assessed as increase in thickness of hyphal cell wall and cell membrane by transmission electron microscopy
Type: functional, organism-based
Conditions: not given
Method in brief: as §4

Structure (SMILES) | Activity
CC(=N\NC(=O)c1oc2ccccc2c1C)/C(=N/Nc1ccc([N+](=O)[O-])cc1)N1CCCCC1 | Active

System: Aspergillus fumigatus
Test: Antifungal activity against Aspergillus fumigatus at 5 mg/ml after 24 to 48 hrs by agar diffusion technique
Type: functional
Conditions: read-out: IZ
Method in brief: as §3

Structure (SMILES) | zone of inhibition at 5000 µg/mL
CC(=N\NC(=O)c1oc2ccccc2c1C)/C(=N/Nc1ccc([N+](=O)[O-])cc1)N1CCCCC1 | 32 mm

System: Candida albicans
Test: Antifungal activity against Candida albicans assessed as increase in thickness of hyphal cell wall and cell membrane by transmission electron microscopy
Type: functional, organism-based
Conditions: not given
Method in brief: as §4

Structure (SMILES) | Activity
CC(=N\NC(=O)c1oc2ccccc2c1C)/C(=N/Nc1ccc([N+](=O)[O-])cc1)N1CCCCC1 | Active

System: Staphylococcus aureus
Test: Ratio of compound to amoxicilline activity against Staphylococcus aureus at 5 mg/ml after 24 to 48 hrs by agar diffusion technique
Type: functional
Conditions: not given

Structure (SMILES) | Ratio
CC(=N\NC(=O)c1oc2ccccc2c1C)/C(=N/Nc1ccc([N+](=O)[O-])cc1)N1CCCCC1 | 0.87
Cc1c(C(=O)N/N=C(/C=C/c2ccc(Cl)cc2)C(=N/Nc2ccc(Br)cc2)\N2CCCCC2)oc2ccccc12 | 0.33

System: Aspergillus fumigatus
Test: Antifungal activity against Aspergillus fumigatus assessed as shrinking of cell membrane by transmission electron microscopy
Type: functional, organism-based
Conditions: not given
Method in brief: as §4

Structure (SMILES) | Activity
CC(=N\NC(=O)c1oc2ccccc2c1C)/C(=N/Nc1ccc([N+](=O)[O-])cc1)N1CCCCC1 | Active

System: Aspergillus fumigatus
Test: Antifungal activity against Aspergillus fumigatus assessed as distortion of cellular sub-organs by transmission electron microscopy
Type: functional, organism-based
Conditions: not given
Method in brief: as §4

Structure (SMILES) | Activity
CC(=N\NC(=O)c1oc2ccccc2c1C)/C(=N/Nc1ccc([N+](=O)[O-])cc1)N1CCCCC1 | Active

System: Candida albicans
Test: Antifungal activity against Candida albicans assessed as aggregation of lysed mitochondria by transmission electron microscopy
Type: functional, organism-based
Conditions: not given
Method in brief: as §4

Structure (SMILES) | Activity
CC(=N\NC(=O)c1oc2ccccc2c1C)/C(=N/Nc1ccc([N+](=O)[O-])cc1)N1CCCCC1 | Active

System: Staphylococcus aureus
Test: Antibacterial activity against Staphylococcus aureus after 24 to 48 hrs by serial dilution technique
Type: functional
Conditions: not given
Method in brief: as §5

Structure (SMILES) | MIC
CC(=N\NC(=O)c1oc2ccccc2c1C)/C(=N/Nc1ccc([N+](=O)[O-])cc1)N1CCCCC1 | 75 µg/mL (≈ 162 µM)

System: Candida albicans
Test: Antifungal activity against Candida albicans assessed as appearance of elongated and swollen cells at 100 uL by microscopy
Type: functional, organism-based
Conditions: not given
Method in brief: as §2

Structure (SMILES) | Activity
CC(=N\NC(=O)c1oc2ccccc2c1C)/C(=N/Nc1ccc([N+](=O)[O-])cc1)N1CCCCC1 | Active

System: Escherichia coli
Test: Ratio of compound to amoxicilline activity against Escherichia coli at 5 mg/ml after 24 to 48 hrs by agar diffusion technique
Type: functional
Conditions: not given

Structure (SMILES) | Ratio
CC(=N\NC(=O)c1oc2ccccc2c1C)/C(=N/Nc1ccc([N+](=O)[O-])cc1)N1CCCCC1 | 0.71
Cc1c(C(=O)N/N=C(/C=C/c2ccc(Cl)cc2)C(=N/Nc2ccc(Br)cc2)\N2CCCCC2)oc2ccccc12 | 0.36

System: Geotrichum candidum
Test: Ratio of compound to grisofulvin activity against Geotrichum candidum at 5 mg/ml after 24 to 48 hrs by agar diffusion technique
Type: functional
Conditions: not given

Structure (SMILES) | Ratio
CC(=N\NC(=O)c1oc2ccccc2c1C)/C(=N/Nc1ccc([N+](=O)[O-])cc1)N1CCCCC1 | 1.2
Cc1c(C(=O)N/N=C(/C=C/c2ccc(Cl)cc2)C(=N/Nc2ccc(Br)cc2)\N2CCCCC2)oc2ccccc12 | 0

System: Candida albicans
Test: Antifungal activity against Candida albicans assessed as distortion of cellular sub-organs by transmission electron microscopy
Type: functional, organism-based
Conditions: not given
Method in brief: as §4

Structure (SMILES) | Activity
CC(=N\NC(=O)c1oc2ccccc2c1C)/C(=N/Nc1ccc([N+](=O)[O-])cc1)N1CCCCC1 | Active

System: Aspergillus fumigatus
Test: Antifungal activity against Aspergillus fumigatus after 24 to 48 hrs by serial dilution technique
Type: functional
Conditions: not given
Method in brief: as §5

Structure (SMILES) | MIC
CC(=N\NC(=O)c1oc2ccccc2c1C)/C(=N/Nc1ccc([N+](=O)[O-])cc1)N1CCCCC1 | 25 µg/mL (≈ 54.1 µM)

System: Bacillus subtilis
Test: Antibacterial activity against Bacillus subtilis at 5 mg/ml after 24 to 48 hrs by agar diffusion technique
Type: functional
Conditions: read-out: IZ
Method in brief: as §1

Structure (SMILES) | zone of inhibition at 5000 µg/mL
CC(=N\NC(=O)c1oc2ccccc2c1C)/C(=N/Nc1ccc([N+](=O)[O-])cc1)N1CCCCC1 | 20 mm
Cc1c(C(=O)N/N=C(/C=C/c2ccc(Cl)cc2)C(=N/Nc2ccc(Br)cc2)\N2CCCCC2)oc2ccccc12 | 16 mm

System: Geotrichum candidum
Test: Antifungal activity against Geotrichum candidum at 5 mg/ml after 24 to 48 hrs by agar diffusion technique
Type: functional
Conditions: read-out: IZ
Method in brief: as §3

Structure (SMILES) | zone of inhibition at 5000 µg/mL
CC(=N\NC(=O)c1oc2ccccc2c1C)/C(=N/Nc1ccc([N+](=O)[O-])cc1)N1CCCCC1 | 12 mm
